Experimental data pooled from the literature.
Compare with care: the assays were run in different laboratories.
Target: Dual specificity protein kinase CLK1 (CLK1, Homo sapiens, UniProt P49759)
Technique: competition with immobilised ligand

For `COc1cnc(Nc2cccc(S(N)(=O)=O)c2)nc1N1CCN(c2ccccc2)CC1`, the remaining binding was 96% (binding; 1 µM).
For `O=C(NCCCN1CCOCC1)c1ccc(Nc2nccc(-c3cc4ccccc4s3)n2)cc1`, the remaining binding was 12% (binding; 1 µM).
`COc1cc(-c2cn(C3CCc4ccccc4N(CC(F)(F)F)C3=O)nn2)ccc1-n1ccc(C)n1` (centres unmarked) has a remaining binding of 87% (cell-free assay; 1 µM).
The remaining binding of `FC(F)(F)Oc1cccc(-c2cnc3ccc(-c4ccncc4)nn23)c1` is reported as 0.7% (cell-free assay; 5 µM).
With `c1cncc(-c2cccc(Nc3nccc(NC4CCCCC4)n3)c2)c1` the remaining binding was 1.1% (binding; 10 µM).
The remaining binding of `Cc1cc(C)c(-n2ccn3nc(-c4cccnc4)cc23)cc1NC(=O)c1cc(C#N)cc(S(F)(F)(F)(F)F)c1` is reported as 96.2% (cell-free assay; 0.1 µM).
`CNC(=O)c1ccccc1Nc1cc(Nc2ccc(N3CCOCC3)cc2OC)ncc1C(F)(F)F` gave a remaining binding of less than 10% (binding; 1 µM).
`CCN1CCN(Cc2ccc(C(=O)Nc3ccc(C)c(Oc4ccc5c(c4)CC(=O)N5)c3)cc2C(F)(F)F)CC1` has a remaining binding of 100% (binding; 1 µM).
For `COc1cnc(Nc2cccc(S(N)(=O)=O)c2)nc1N1CCN(c2ccccc2)C(=O)C1`, the remaining binding was 100% (binding; 1 µM).
`CS(=O)(=O)N1CCCC(NC(=O)[C@H](CCC2CCCCC2)NC(=O)c2ccc(CNc3ncnc4c3nnn4-c3ccccc3)cc2)C1` (some centres unmarked) has a remaining binding of 87% (cell-free assay; 0.1 µM).
`O=C(NCCCN1CCOCC1)c1ccc(Nc2ncc(Cl)c(-c3ccc(Cl)s3)n2)cc1` has a remaining binding of 3.6% (binding; 1 µM).
The remaining binding of `O=C(NCC1CCOCC1)c1n[nH]cc1NC(=O)c1c(F)cccc1F` is reported as 30% (binding; 1 µM).
The remaining binding of `O=C(c1ccc(Nc2nccc(-c3cc4ccccc4s3)n2)cc1)N1CCC(N2CCCC2)CC1` is reported as 13% (binding; 1 µM).
For `COc1cc(-c2cn(C3CCc4c(F)cccc4N(CC(F)(F)F)C3=O)nn2)ccc1-n1cnc(C)c1` (centres unmarked), the remaining binding was 77% (cell-free assay; 1 µM).
